One compound from ChEMBL document CHEMBL1687700, “Discovery of an Orally Efficacious Imidazo[5,1-f][1,2,4]triazine Dual Inhibitor of IGF-1R and IR” (ACS Med Chem Lett, 2010) can be followed below.

A short description of data set [1]: Cmax in CD-1 mouse plasma at 25 mg/kg, po administered as single dose. It is filed as ADME, organism-based. Also noted: dose 25 mg/kg, route oral.
A short description of data set [2]: Permeability of the compound by PAMPA assay at pH 7.4. Format: ADME. As to conditions: read-out: permeability. The procedure, abridged: (§1)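 Parallel artificial membrane permeability assay run at pH 5.0 and pH 7.4; permeability reported in nm/s.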
A short description of data set [3]: Antiproliferative activity against human GEO cells expressing IGF-1R assessed as intracellular ATP content after 3 days by Cell Titre-Glo luminescent assay. Particulars: 72 h. Format: functional, cell-based.
A further data set deals with Mus musculus. The data set can be described thus: Oral bioavailability in CD-1 mouse at 25 mg/kg, po administered as single dose. As to conditions: mouse, in vivo. It is filed as ADME, organism-based.
Data set [4] is described as follows: Extraction ratio of hepatic clearance to hepatic blood flow in mouse microsomes. As to conditions: liver microsomes. Format: ADME, Microsome. In general terms: Liver microsomes are a subcellular fraction often used to study metabolism.
The next data set addresses Cytochrome P450 2D6 (Homo sapiens, UniProt P10635). The data set can be described thus: Inhibition of CYP2D6. Format: ADME.
In a further data set the target is Insulin receptor (Homo sapiens, UniProt P06213). As to the kind of experiment: Inhibition of auto-phosphorylation of human IR expressed in human HepG2 cells after 2 hrs by luminometry. It is filed as cell-based.
Data set [5] in a line: Clearance in Sprague-Dawley rat at 5 mg/kg, iv administered as single dose. It is filed as ADME, organism-based. Particulars: in vivo. On the set-up: dose 5 mg/kg, route intravenous. Put shortly:
(§2)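 Single 5 mg/kg iv dose used to derive clearance and Vss; median values reported per species (female rat, male rhesus monkey).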

Data set [6] can be described thus: Genotoxicity in Salmonella Typhimurium by Ames test in absence of S9 liver microsomes. Particulars: salmonella enterica subsp. enterica serovar typhimurium. It is filed as toxicity, Microsome.
Data set [7] is described as follows: AUC in Sprague-Dawley rat at 25 mg/kg, po administered as single dose. It is filed as ADME, organism-based. Also noted: dose 25 mg/kg, route oral. Particulars: plasma. Put shortly: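 Single oral dose of 25 mg/kg, given as the free base in 50:50 PEG-400:25 mM tartaric acid, to female rats. Plasma AUC (ng h/mL) is reported as the median. Clearance parameters come from a separate 5 mg/kg iv dose.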

Data set [8] can be described thus: Extraction ratio of hepatic clearance to hepatic blood flow in human microsomes. Format: ADME, Microsome. As to conditions: liver microsomes.
Data set [9] deals with Insulin-like growth factor 1 receptor (Homo sapiens, UniProt P08069). The data set can be described thus: Inhibition of auto-phosphorylation of human IGF1R expressed in mouse NIH-3T3 cells after 2 hrs by luminometry. It is filed as cell-based, NIH3T3.
The nature of data set [10]: Clearance in CD-1 mouse at 5 mg/kg, iv administered as single dose. As to conditions: in vivo. It is filed as ADME, organism-based. On the set-up: dose 5 mg/kg, route intravenous.
Data set [11] can be described thus: Volume of distribution at steady state in Sprague-Dawley rat at 5 mg/kg, iv administered as single dose. It is filed as ADME, organism-based. On the set-up: dose 5 mg/kg, route intravenous. As to conditions: in vivo, read-out: Vdss. The procedure, abridged: as §2
A short description of data set [12]: Antiproliferative activity against human GEO cells expressing IR assessed as intracellular ATP content after 3 days by Cell Titre-Glo luminescent assay. It is filed as functional, cell-based. Particulars: 72 h.
A further data set addresses Cytochrome P450 3A4 (Homo sapiens, UniProt P08684). As to the kind of experiment: Inhibition of CYP3A4. Format: ADME.
Data set [13] can be described thus: Volume of distribution at steady state in CD-1 mouse at 5 mg/kg, iv administered as single dose. Format: ADME, organism-based. On the set-up: dose 5 mg/kg, route intravenous. Particulars: in vivo, read-out: Vdss.
In a further data set the target is T1, Cytochrome P450 1A2 (Homo sapiens, UniProt P05177).
T1 sequence (P05177 whole entry): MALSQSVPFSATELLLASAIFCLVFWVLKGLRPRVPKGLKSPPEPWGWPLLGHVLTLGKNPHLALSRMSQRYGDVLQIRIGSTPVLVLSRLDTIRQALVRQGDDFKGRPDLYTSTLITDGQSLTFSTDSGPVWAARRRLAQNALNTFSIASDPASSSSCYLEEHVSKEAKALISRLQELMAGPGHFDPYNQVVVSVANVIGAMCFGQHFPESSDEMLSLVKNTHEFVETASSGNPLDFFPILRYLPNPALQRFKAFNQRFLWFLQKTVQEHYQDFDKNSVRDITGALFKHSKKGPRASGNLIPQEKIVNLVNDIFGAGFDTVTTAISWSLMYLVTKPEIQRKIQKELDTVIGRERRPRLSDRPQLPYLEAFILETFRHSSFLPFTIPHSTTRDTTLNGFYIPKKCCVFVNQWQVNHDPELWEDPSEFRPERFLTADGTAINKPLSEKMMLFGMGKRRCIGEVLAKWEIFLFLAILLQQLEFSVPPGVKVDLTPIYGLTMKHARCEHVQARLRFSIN
As to the kind of experiment: Inhibition of CYP1A2. It is filed as ADME.

Data set [14] can be described thus: Permeability of the compound by PAMPA assay at pH 5.0. It is filed as ADME. Particulars: read-out: permeability. Put shortly: as §1
(In general: In PAMPA a lipid-coated filter parts donor from acceptor wells.)

Another data set is filed under the species Rattus norvegicus. The data set can be described thus: Toxicity in rat after 14 days. It is filed as organism-based. Particulars: in vivo, 336 h.
Data set [15] is described as follows: Oral bioavailability in Sprague-Dawley rat at 25 mg/kg administered as single dose. Format: ADME, organism-based. Particulars: in vivo.
Data set [16] is described as follows: Genotoxicity in Salmonella Typhimurium by Ames test in presence of S9 liver microsomes. It is filed as toxicity, Microsome. Particulars: salmonella enterica subsp. enterica serovar typhimurium. (In the Ames test, an excess of revertant colonies over the control signals mutagenicity.)
The nature of data set [17]: Cmax in Sprague-Dawley rat at 25 mg/kg, po administered as single dose. As to conditions: in vivo. It is filed as ADME, organism-based. Also noted: dose 25 mg/kg, route oral.

Where only a bound is given, the exact number is not on record here.

Cytochrome P450 2D6, sequence (P10635 whole entry): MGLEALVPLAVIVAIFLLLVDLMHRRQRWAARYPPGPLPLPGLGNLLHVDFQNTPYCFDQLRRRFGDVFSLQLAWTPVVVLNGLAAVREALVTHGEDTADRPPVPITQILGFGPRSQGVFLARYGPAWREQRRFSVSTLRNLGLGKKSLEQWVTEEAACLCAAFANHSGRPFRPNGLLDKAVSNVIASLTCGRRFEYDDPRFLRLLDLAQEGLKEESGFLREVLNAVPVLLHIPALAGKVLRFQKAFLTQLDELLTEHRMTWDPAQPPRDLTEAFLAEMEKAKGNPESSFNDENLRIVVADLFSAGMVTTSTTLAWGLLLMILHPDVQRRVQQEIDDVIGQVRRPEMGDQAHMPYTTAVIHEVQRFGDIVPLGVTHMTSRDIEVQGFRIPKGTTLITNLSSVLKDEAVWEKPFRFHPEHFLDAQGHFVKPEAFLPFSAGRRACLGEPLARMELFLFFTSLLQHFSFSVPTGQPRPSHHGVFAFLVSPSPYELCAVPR
Insulin-like growth factor 1 receptor, sequence (P08069 31-736 limits assumed): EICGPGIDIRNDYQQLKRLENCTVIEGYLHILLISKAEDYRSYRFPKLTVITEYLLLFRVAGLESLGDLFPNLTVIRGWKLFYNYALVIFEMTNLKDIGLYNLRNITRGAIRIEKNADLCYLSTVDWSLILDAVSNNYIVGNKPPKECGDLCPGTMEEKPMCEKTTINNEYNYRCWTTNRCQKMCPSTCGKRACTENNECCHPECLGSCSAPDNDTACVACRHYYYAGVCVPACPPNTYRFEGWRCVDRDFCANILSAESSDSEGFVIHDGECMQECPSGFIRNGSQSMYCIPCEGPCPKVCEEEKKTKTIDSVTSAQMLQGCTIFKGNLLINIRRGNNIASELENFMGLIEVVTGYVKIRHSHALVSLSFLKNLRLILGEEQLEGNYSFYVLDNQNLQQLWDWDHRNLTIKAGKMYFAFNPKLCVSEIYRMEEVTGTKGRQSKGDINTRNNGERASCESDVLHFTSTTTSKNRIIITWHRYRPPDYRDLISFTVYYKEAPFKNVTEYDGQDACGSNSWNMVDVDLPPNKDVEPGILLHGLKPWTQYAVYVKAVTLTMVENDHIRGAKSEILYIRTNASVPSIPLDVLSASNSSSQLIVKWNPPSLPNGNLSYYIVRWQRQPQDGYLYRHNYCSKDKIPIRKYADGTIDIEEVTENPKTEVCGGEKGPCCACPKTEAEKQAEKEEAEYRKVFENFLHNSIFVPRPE
Insulin-like growth factor 1 receptor, sequence (P08069 741-1367 limits assumed): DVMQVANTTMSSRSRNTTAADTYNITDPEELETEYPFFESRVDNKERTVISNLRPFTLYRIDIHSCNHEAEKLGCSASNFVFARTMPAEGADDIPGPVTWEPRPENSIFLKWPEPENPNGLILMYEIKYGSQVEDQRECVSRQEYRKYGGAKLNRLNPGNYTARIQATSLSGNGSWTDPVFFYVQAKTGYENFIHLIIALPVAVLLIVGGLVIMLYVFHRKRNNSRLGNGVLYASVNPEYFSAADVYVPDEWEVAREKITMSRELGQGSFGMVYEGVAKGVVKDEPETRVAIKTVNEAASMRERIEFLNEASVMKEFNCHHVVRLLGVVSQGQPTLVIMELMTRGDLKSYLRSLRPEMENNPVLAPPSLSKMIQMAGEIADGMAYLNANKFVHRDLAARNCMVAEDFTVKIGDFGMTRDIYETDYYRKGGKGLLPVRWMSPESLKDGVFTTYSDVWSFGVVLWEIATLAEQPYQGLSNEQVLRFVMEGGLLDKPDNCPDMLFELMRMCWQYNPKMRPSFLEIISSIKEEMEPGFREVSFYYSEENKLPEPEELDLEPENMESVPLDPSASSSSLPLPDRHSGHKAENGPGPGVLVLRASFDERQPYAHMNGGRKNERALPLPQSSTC
Insulin receptor, sequence (P06213 28-758 limits assumed): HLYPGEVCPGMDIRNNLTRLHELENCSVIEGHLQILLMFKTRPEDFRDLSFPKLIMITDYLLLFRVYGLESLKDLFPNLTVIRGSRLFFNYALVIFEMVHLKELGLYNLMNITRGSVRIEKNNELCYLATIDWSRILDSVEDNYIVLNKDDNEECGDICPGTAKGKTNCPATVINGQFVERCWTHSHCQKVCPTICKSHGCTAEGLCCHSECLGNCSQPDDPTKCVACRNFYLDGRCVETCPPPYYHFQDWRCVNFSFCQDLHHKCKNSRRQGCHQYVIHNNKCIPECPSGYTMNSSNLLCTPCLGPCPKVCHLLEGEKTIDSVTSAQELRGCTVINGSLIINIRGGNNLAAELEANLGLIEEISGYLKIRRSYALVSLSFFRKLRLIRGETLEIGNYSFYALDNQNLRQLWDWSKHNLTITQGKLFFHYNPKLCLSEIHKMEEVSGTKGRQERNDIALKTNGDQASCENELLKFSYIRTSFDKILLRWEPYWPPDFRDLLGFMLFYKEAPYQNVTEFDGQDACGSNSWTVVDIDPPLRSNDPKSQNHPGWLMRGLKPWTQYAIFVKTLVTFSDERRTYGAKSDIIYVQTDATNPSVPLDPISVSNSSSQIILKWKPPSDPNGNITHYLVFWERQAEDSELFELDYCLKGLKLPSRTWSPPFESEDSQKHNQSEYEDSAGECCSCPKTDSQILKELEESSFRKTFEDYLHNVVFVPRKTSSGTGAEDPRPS
Insulin receptor, sequence (P06213 763-1382 limits assumed): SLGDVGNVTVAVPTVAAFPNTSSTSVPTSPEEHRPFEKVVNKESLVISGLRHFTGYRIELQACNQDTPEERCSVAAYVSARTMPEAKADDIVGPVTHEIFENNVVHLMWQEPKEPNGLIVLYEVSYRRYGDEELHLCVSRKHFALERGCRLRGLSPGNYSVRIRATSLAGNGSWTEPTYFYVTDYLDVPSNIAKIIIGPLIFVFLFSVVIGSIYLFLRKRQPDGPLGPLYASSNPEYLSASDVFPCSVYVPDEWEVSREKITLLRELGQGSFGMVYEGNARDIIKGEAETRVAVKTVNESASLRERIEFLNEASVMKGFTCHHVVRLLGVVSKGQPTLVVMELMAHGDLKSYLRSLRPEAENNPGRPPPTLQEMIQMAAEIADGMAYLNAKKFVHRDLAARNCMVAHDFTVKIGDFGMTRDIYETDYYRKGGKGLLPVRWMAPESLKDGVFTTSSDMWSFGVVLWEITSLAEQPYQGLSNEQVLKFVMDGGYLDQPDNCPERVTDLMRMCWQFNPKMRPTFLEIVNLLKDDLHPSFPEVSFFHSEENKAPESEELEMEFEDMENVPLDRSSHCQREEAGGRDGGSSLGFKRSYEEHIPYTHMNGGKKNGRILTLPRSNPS
Cytochrome P450 3A4, sequence (P08684 whole entry): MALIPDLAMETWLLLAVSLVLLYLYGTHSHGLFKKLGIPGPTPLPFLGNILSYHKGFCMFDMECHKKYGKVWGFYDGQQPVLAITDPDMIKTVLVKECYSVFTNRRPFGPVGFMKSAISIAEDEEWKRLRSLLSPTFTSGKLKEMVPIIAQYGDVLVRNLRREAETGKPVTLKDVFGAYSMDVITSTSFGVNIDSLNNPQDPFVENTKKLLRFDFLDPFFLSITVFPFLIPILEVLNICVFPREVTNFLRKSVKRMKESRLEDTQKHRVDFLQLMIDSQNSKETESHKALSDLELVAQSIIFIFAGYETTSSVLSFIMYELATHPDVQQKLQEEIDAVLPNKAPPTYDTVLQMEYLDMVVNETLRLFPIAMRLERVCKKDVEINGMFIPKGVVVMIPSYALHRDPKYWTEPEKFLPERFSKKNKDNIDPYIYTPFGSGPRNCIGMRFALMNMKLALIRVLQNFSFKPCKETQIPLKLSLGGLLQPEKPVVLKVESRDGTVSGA

As a reminder, the Cmax is the highest concentration seen after dosing. Usually EC50 stands for the concentration at which the effect is half-maximal. For orientation: IC50 means the concentration at which inhibition is half-maximal. Broadly, the clearance is the volume of plasma or blood freed of the substance per unit of time. Lower therefore signals a low capacity for elimination. In general, AUC refers to concentration integrated over time. As a reminder, the bioavailability is dose-corrected exposure relative to a reference, in per cent. Regarding `C[C@]1(O)C[C@@H](c2nc(-c3ccc4ccc(-c5ccccc5)nc4c3F)c3c(N)ncnn32)C1`, the results for the Cmax in [1] and in data set [17] were 20.5 µM and 11.3 µM, respectively. The Papp in data set [2] is 110 ×10⁻⁶ cm/s; in data set [14] it was 109 ×10⁻⁶ cm/s. Also, the concentration for a half-maximal effect (EC50) in data set [3] and in [12] was 130 nM in each case. Further, the F in the data set with Mus musculus came out at 162%. Further, the hepatic extraction ratio in data set [4] was 0.43; in [8], 0.55. For the same compound, the IC50 is more than 25000 nM against Cytochrome P450 2D6; 76 nM against Insulin receptor; 17 nM in data set [9]; more than 25000 nM against Cytochrome P450 3A4; more than 25000 nM at Cytochrome P450 1A2. The clearance in data set [5] and in data set [10] was 4 mL/min/kg in each case. Besides, the Activity entry (in data set [6]; in the data set listed under Rattus norvegicus; in data set [16]) was “Non-toxic” in each case. The compound further came in with an AUC in data set [7] of 62400 ng·h/mL. Besides, the Vd in data set [11] came out at 0.97 L/kg; in data set [13], 1 L/kg. Also, in [15], the bioavailability stood at 64%.
